Bioassay records (PubChem)
G6PDH CS = L. mesenteroides G6PDH inhibitors, counter-screen for G6PDH-coupled screening assays, biochemical, Leuconostoc mesenteroides enzyme | inhibition, % at 5 µM | glucose-6-phosphate dehydrogenase [Leuconostoc mesenteroides] | actives 0.12% (n = 200,000) | AID 1020, 2008 | Purified L. mesenteroides G6PDH, diaphorase/resazurin coupled fluorescence, 45 min
Lmaj promast = Leishmania major promastigote growth inhibition, primary screen. Leishmania major promastigotes, resazurin fluorescence viability. inhibition, % at 10 µM. actives 9% (n = 200,000). AID 1063, 2008;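 note: promastigotes grown with compound for 44 hours at 28 °C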
WT yeast gro inh = growth inhibition of WT strain, primary screen, mitochondrial fusion inhibitor project, WT and mutant strains, chemical genetic; actives 2.1% (n = 190,000); inhibition, % at 10 µM; mitochondrial fusion phenotypic screen; in the data active = inhibition above about 58%; tested in S. cerevisiae
Diaph inh CS = diaphorase inhibitors and chemical oxidizers, primary screen, counter-screen for diaphorase-coupled primary assays, biochemical, uHTS, resorufin fluorescence; diaphorase resazurin-to-resorufin fluorescence, NADH, 16 min; bacterial (C. kluyveri) enzyme, not human; inhibition, % at 20 µM; actives 0.69% (n = 190,000); AID 1217, 2008;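 active = primary screen inhibition at 20 µM above a set limit, cut at about 50% in these data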;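 note: plate controls were DMSO with full reaction for no effect and wells lacking NADH for full effect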
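Detection: fluorescence of resorufin formed from resazurin, Ex 544/Em 590 nm; test system: Clostridium kluyveri diaphorase enzyme; amount: 0.14 U/mL diaphorase, enzyme working solution; times: 16-min room-temperature incubation before reading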
Diaph act CS = compounds boosting diaphorase resazurin reduction – biochemical, uHTS, resorufin fluorescence, counter-screen for diaphorase-coupled primary assays, primary screen; Diaphorase/resazurin coupled assay, 16 min; stronger effect = higher value; 1 = vehicle wells, 0 = NADH-free wells; activation factor at 20 µM; actives 0.005% (n = 190,000); AID 1229, 2008;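 active = diaphorase activity raised at least twofold by the compound at 20 µM; inactive = activation factor below 2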
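System – purified diaphorase enzyme from Clostridium kluyveri · Input – enzyme 0.07 U/mL final · Also added – final NADH 0.114 mM, resazurin 0.1 mM · Measured by – fluorescence of resorufin, 544 nm excitation, 590 nm emission · Timing – 16 min enzyme reaction, ambient temperature · Measure – resorufin increase flagging diaphorase activators or reducers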
An asterisk follows results filed as active; . = not tested or not shown. Sampled rows, rich in hits. Any-hit rate of the full collection: about 11%. Cut-off read from the data, not from the text of the source, unless noted: active = inhibition above about 50%; inactive = the rest.

SMILES | G6PDH CS | Lmaj promast | WT yeast gro inh | Diaph inh CS | Diaph act CS
COc1ccc2oc(=O)c(/C(C)=N/Nc3ccccc3)cc2c1 | 9 | -3 | 12 | 16 | 0.8
CCCCONc1ncnc2nonc12 | 2 | -6 | -1 | -6 | 1.1
NC(=O)c1nc(C2CCCCC2)nc2c1[nH]c(=O)n2-c1ccc(F)cc1 | 11 | 54* | 9 | 18 | 0.8
Cc1cccc(C)c1NC(=O)C(C)c1ccc(-c2ccccc2)c(F)c1 (stereo not drawn) | 17 | 100* | 4 | 10 | 0.9
Cc1ccsc1/C=C/c1ccc2ccccc2n1 | 9 | 0 | 31 | 5 | 0.9
CC(C)c1ccc(C2NC(=S)NC3=C2C(=O)CC(C)(C)C3)cc1 (stereo not drawn) | -5 | 30 | -6 | 16 | 0.8
CC1(C)Cc2ccccc2C(/C(=N\Nc2cccc(Cl)c2)C(N)=O)=N1 | -6 | 98* | 60* | 19 | 0.8
O=C(NCC(c1cccnc1)N1CCN(c2ccc(F)cc2)CC1)C1CCCCC1 (stereo not drawn) | -3 | 74* | 17 | 9 | 0.9
COC(=O)c1c(NC(=O)c2nc3nc(C)cc(C(F)F)n3n2)sc2c1CCC2 | 3 | 25 | 60* | 20 | 0.8
O=C(Nc1ccc(F)cc1)c1sccc1SCc1cccc(C(F)(F)F)c1 | -6 | 18 | 8 | 22 | 0.8
CCN(CCCNC(=O)COc1cc(=O)n(C)c2ccccc12)c1ccccc1 | 9 | 65* | -10 | 1 | 1
Nc1ccc(/C=C/C(=O)c2ccco2)cc1 | 0 | 51* | -10 | 13 | 0.9
CC(C)NCCCCOc1ccc(Br)cc1Cl | 11 | 99* | 8 | -8 | 1.1
CCOC(=O)c1c(C)[nH]c(C)c1C(=O)COC(=O)c1cc2ccccc2cc1O | -23 | 5 | 74* | 48 | 0.5
COc1ccccc1N1CCN(C(C)C(=O)Nc2ccc(S(=O)(=O)N3CCOCC3)cc2)CC1 (stereo not drawn) | 10 | -3 | -21 | 9 | 0.9
Cn1c(Cl)cnc1C1CC(=O)c2cc(Cl)ccc2O1 (stereo not drawn) | 13 | 100* | 0 | 7 | 0.9
Cc1cc2cc(C(c3nnnn3Cc3ccco3)N3CCc4ccccc4C3)c(=O)[nH]c2cc1C (stereo not drawn) | 11 | 91* | 9 | 59* | 0.4
CCNC(=O)C/C(C)=N/NC(=O)C(=O)Nc1ccc(CC)cc1 | 8 | -2 | 2 | 8 | 0.9
NC(=S)N/N=C1/CCSc2ccc3ccccc3c21 | 10 | 5 | 76* | 18 | 0.8
NCCCCc1cn(CC(=O)N2CCNCC2)nn1 | 7 | -7 | 9 | -6 | 1.1
COc1ccc(S(=O)(=O)N[C@@H](Cc2ccc(Cl)cc2)C(=O)N2CC[C@@]3(O)CCCC[C@H]3C2)cc1 | 5 | 86* | 12 | 4 | 1
COC(=O)COc1cc(OCC(=O)OC)c2c(C)c(Cl)c(=O)oc2c1 | 2 | 51* | -9 | 4 | 1
COCCCn1cnc2c(c1=O)c1nc3ccccc3nc1n2CCc1ccccc1 | 0 | 33 | 16 | 24 | 0.8
CCN(CC)S(=O)(=O)c1cc(NS(=O)(=O)c2cccc(Cl)c2)ccc1C | -7 | 65* | -18 | 16 | 0.8
CCOC(=O)C1(CC2CCCCO2)CCN(S(=O)(=O)c2c(C)nn(C)c2C)CC1 (stereo not drawn) | 9 | -4 | -12 | 10 | 0.9
SMILES | G6PDH CS | Lmaj promast | WT yeast gro inh | Diaph inh CS | Diaph act CS
CCOC(=O)c1ccc(NC(=S)N2CCN(Cc3ccccc3)CC2)cc1 | -2 | 26 | -15 | 20 | 0.8
CCC(=O)N1CCN(c2ccc(NC(=S)NC(=O)c3ccc(OC)c([N+](=O)[O-])c3)cc2)CC1 | 7 | 53* | 1 | 38 | 0.6
Cc1ccc(S(=O)(=O)C(NC(=O)c2ccccc2)=C(Cl)Cl)cc1 | . | 62* | . | . | .
CN(C)/C=C(\C=O)c1ccc(Cl)cc1Cl | 12 | -1 | 0 | 13 | 0.9
COc1ccc(C(O)(C(=O)NNc2ccc(C)cc2)c2cccs2)cc1 (stereo not drawn) | 5 | 17 | 0 | 19 | 0.8
CNc1nc(-c2ccccc2)nc(-c2ccc(OC)cc2)c1C#N | 5 | 2 | 7 | -2 | 1
C=CCNc1oc(/C=C/c2ccccc2)nc1C#N | 0 | 2 | 21 | 21 | 0.8
COC(=O)c1ccc2c(=O)[nH]c(CSc3nnc(C(F)(F)F)n3C)nc2c1 | 7 | 56* | 4 | 3 | 1
Cc1cc[n+](C2=C([O-])c3ccccc3C(=O)/C2=N\S(=O)(=O)c2cccs2)cc1C | 54* | 25 | 15 | 14 | 0.9
O=C(CN(Cc1ccccc1)S(=O)(=O)c1ccc2c(c1)OCCO2)Nc1ccc2c(c1)OCCO2 | 15 | 13 | 5 | 13 | 0.9
COc1cc2c(C(=O)N3CCN(c4cccc(Cl)c4)CC3)cn(CC(C)C)c(=O)c2cc1OC | 9 | 58* | 10 | 12 | 0.9
COc1ccc(Nc2cc(C)nc(N3CCOCC3)n2)cc1 | -1 | 4 | 16 | 15 | 0.8
Nc1ncnc(Nc2cc(Cl)cc(Cl)c2)c1[N+](=O)[O-] | 12 | 55* | -1 | 8 | 0.9
CC(C)(C)c1ccc(-c2cn(-c3ccc(Br)cc3)c3[n+]2CCCS3)cc1 | 6 | 100* | 5 | -17 | 1.2
Cc1c(N(C)C)nc2ccccc2c1N | 2 | 16 | 14 | 17 | 0.8
COc1ccc(CCNC(=O)CCc2ccc(S(=O)(=O)NC(C)C)cc2)cc1 | 0 | -3 | 20 | 14 | 0.9
O=C(/C=C/c1cn(CC(O)CN2CCCCC2)c2ccccc12)c1cccs1 (stereo not drawn) | 18 | 99* | -7 | 11 | 0.9
CCCCNC(=O)CCC(=O)NNc1nc2ccccc2c2nc(-c3ccccc3)nn12 | 4 | -4 | -13 | 28 | 0.7
COc1cc(CNc2ccc3c(c2)CCC3)cc(OC)c1O | -42 | 10 | -6 | 56* | 0.4
O=C(NCc1ccco1)c1cccnc1-c1nc2ccccc2s1 | -12 | -3 | 64* | 7 | 0.9
Brc1ccc(Oc2ncc(CN3CCN(c4ccccc4)CC3)s2)cc1 | 18 | -4 | 53 | 13 | 0.9
CC1=C(C(=O)Nc2ccccc2)C(c2sccc2C)n2nnnc2N1 (stereo not drawn) | 7 | 0 | -2 | 0 | 1
COC(CNc1cc(=O)oc2ccccc12)OC | -5 | -1 | -5 | 14 | 0.9
CCN(C(=O)COc1cc(=O)n(C)c2ccccc12)c1cccc(Cl)c1 | 4 | 62* | -4 | 13 | 0.9
c1ccc(COc2ccc(OCCCCN3CCCC3)cc2)cc1 | -22 | 92* | 7 | 17 | 0.8
COC(=O)c1ccc[n+](CC(=O)Nc2ccc(OC(F)F)cc2)c1 | 4 | -10 | 0 | 0 | 1
CCCCNC(=O)c1cccc2c(=O)c(C)c(-c3ccccc3)oc12 | -19 | 1 | 12 | 5 | 0.9
